pKd, pKi: −log10 of the molar value.
Tests used:
[1] = biological target: T1, Histone acetyltransferase p300 (Homo sapiens, UniProt Q09472); assay: Inhibition of HAT p300 catalytic domain
[2] = biological target: T1, Histone acetyltransferase p300; assay: Inhibition of HAT p300 catalytic domain activity expressed in Escherichia coli BL21 (DE3) co-transformed with human SirT2 by fluorography/autoradiography assay
[3] = biological target: T1, Histone acetyltransferase p300; assay: Binding affinity to HAT p300 catalytic domain by fluorometric titration
Method in brief: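 p300 HAT domain (aa 1284–1673, 6His, from E. coli BL21(DE3) co-expressing SirT2), 1.2 μM, titrated with ligand in 20 mM Tris-HCl pH 7.5, 0.2 mM EDTA, 100 mM KCl. Tryptophan emission read at 340 nm (excitation 295 nm). Kd obtained by nonlinear least-squares fit; ΔFmax taken from a double-reciprocal plot.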

[4] = biological target: T1, Histone acetyltransferase p300; assay: Binding affinity to HAT p300 catalytic domain by isothermal titration calorimetry
Method in brief: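 ITC at 20 °C. Ligand at 30–35 μM injected into 3 μM p300 HAT domain in 20 mM Tris-HCl pH 7.5, 0.2 mM EDTA, 100 mM KCl. 35 injections, 2 min apart; the first 1 μL injection was discarded. Ligand-into-buffer and buffer-into-buffer blanks were subtracted, and data fitted to a one-set-of-sites model.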

[5] = biological target: Histone acetyltransferase KAT2B (Homo sapiens) (UniProt Q92831); assay: Inhibition of HAT PCAF relative to control; design: scale not given: the % may be the effect or the level left
Method in brief: (§1)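 Filter-binding HAT assay with PCAF, purified HeLa core histones and ³H-acetyl-CoA, run at increasing inhibitor concentrations. Activity compared with a DMSO solvent control.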

[6] = biological target: T1, Histone acetyltransferase p300; assay: Inhibition of HAT p300 catalytic domain assessed as drug-induced alteration of protein tertiary structure at 2.5 uM by Stern-Volmer plot; design: scale not given: the % may be the effect or the level left
Method in brief: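 p300 HAT domain (1.2 μM) preincubated 2 min at room temperature with 2.5 μM inhibitor in 20 mM Tris-HCl pH 7.5, 0.2 mM EDTA, 100 mM KCl. Acrylamide added stepwise; fluorescence read at 340 nm (excitation 295 nm) at 20 °C. Ksv taken from a Stern–Volmer plot and tryptophan accessibility from a modified Stern–Volmer plot.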

[7] = biological target: Histone acetyltransferase KAT2B (Homo sapiens) (UniProt Q92831); assay: Inhibition of HAT PCAF up to 10 uM after 2 mins in absence of acetyl-CoA; design: scale not given: the % may be the effect or the level left
Method in brief: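 PCAF preincubated with inhibitor at 10 μM without acetyl-CoA over a time course, then assayed for HAT activity on purified HeLa core histones in triplicate. Activity compared with a DMSO control.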

[8] = biological target: Histone acetyltransferase KAT2B (Homo sapiens) (UniProt Q92831); assay: Inhibition of HAT PCAF up to 40 uM relative to control; design: scale not given: the % may be the effect or the level left
Method in brief: as §1

Chain of Histone acetyltransferase KAT2B (Homo sapiens) (Q92831 whole entry, looked up): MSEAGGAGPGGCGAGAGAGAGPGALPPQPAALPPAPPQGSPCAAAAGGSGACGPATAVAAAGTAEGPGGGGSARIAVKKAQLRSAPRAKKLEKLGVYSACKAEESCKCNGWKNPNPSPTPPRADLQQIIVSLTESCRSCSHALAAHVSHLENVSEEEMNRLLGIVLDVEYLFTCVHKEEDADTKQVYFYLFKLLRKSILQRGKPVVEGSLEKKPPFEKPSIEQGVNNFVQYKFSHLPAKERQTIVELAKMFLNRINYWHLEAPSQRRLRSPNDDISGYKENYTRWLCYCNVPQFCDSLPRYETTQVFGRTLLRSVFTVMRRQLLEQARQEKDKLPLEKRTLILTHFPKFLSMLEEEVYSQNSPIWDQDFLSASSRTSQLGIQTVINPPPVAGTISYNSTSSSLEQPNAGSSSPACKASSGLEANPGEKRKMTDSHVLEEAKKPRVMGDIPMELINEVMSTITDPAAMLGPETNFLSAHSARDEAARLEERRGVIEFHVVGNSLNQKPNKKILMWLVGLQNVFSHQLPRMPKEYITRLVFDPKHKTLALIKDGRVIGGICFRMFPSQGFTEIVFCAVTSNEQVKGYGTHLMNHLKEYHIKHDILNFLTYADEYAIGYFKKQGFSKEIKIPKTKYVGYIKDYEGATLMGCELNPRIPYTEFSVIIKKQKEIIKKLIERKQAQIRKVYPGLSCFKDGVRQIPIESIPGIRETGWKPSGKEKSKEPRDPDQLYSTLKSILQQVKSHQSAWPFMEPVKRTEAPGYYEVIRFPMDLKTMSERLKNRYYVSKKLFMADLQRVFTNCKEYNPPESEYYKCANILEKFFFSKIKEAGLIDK
T1 sequence (Q09472 whole entry, the tested form may be a part): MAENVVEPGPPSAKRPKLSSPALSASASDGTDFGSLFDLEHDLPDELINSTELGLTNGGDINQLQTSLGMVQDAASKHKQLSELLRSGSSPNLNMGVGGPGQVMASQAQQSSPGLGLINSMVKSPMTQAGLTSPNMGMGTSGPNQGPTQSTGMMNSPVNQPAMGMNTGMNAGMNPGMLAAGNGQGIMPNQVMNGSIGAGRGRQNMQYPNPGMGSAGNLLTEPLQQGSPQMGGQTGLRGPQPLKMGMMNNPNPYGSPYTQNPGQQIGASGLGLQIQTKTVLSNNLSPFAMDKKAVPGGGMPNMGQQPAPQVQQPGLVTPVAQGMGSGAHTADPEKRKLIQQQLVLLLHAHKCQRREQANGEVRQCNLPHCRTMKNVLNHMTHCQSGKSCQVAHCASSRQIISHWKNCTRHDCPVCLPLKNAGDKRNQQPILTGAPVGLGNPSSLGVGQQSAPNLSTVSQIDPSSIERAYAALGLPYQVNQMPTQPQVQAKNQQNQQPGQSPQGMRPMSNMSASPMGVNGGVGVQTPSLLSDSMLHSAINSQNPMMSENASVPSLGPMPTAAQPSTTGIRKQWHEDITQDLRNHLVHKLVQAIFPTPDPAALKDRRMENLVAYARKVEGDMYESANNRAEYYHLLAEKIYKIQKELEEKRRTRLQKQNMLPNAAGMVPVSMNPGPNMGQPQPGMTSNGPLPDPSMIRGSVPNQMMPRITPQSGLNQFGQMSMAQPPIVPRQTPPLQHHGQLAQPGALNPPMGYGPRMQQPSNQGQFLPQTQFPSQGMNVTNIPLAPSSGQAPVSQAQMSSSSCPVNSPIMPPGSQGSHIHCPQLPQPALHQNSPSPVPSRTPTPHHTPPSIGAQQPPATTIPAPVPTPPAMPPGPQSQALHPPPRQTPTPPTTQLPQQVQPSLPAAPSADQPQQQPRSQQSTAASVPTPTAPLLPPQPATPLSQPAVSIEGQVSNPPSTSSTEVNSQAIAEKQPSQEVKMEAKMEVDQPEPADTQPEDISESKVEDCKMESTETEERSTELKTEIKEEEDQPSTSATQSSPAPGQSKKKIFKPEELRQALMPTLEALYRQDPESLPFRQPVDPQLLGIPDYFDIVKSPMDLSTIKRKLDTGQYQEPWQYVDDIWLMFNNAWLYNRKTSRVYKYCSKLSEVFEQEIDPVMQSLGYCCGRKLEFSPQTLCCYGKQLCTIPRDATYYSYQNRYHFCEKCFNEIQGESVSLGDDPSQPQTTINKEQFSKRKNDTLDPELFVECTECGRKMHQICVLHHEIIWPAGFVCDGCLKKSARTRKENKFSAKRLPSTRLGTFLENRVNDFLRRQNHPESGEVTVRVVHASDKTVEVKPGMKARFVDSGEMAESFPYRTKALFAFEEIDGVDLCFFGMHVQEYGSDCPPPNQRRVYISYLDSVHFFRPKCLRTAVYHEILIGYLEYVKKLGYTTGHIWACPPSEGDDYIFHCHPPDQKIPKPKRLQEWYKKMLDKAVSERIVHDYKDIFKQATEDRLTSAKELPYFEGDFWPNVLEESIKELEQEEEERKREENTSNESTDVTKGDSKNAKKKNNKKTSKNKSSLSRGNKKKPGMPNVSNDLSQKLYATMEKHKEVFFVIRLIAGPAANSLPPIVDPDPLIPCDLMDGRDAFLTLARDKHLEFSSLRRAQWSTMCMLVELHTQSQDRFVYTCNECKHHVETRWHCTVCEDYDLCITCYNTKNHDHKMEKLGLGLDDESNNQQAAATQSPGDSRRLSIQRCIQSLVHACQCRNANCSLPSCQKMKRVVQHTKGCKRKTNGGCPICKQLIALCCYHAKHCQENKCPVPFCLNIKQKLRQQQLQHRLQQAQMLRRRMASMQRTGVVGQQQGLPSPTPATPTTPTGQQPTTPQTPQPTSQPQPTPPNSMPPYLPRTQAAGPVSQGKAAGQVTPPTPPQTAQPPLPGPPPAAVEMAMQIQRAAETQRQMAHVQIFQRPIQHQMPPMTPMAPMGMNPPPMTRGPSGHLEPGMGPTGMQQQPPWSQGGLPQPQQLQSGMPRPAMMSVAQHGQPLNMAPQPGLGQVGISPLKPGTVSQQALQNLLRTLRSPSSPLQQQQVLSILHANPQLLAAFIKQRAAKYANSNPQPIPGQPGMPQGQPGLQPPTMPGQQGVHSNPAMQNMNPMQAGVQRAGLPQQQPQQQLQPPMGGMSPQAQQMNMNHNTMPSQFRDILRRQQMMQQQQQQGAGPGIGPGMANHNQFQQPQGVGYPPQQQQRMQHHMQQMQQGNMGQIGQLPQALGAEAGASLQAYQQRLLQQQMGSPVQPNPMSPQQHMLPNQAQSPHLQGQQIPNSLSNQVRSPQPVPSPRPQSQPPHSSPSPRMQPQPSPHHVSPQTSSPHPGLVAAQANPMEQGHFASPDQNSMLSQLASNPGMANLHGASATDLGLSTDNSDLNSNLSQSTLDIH

SMILES	pKi [1]	Activity [2]	pKd [3]	pKd [4]	Activity [5] [%]	Activity [6] [%]	Activity [7] [%]	Activity [8] [%]
CC(C)=CC[C@H]1C[C@@]23C[C@@H](CC=C(C)C)C(C)(C)[C@@](CC=C(C)C)(C(=O)C(C(=O)c4ccc(O)c(O)c4)=C2OC1(C)C)C3=O [CAMBOGIN]	5.41	Dose-dependent effect	5.96	5.23	50	75		
C=C(C)[C@@H](CC=C(C)C)C[C@@]12C[C@@H](CC=C(C)C)C(C)(C)[C@@](CC=C(C)C)(C(=O)C(C(=O)c3ccc(O)c(O)c3)=C1O)C2=O [GARCINOL]	5.31	Dose-dependent effect	5.74	5.18		78	80	90
